This note sets out measurements from ChEMBL document CHEMBL3124841, “Discovery of vinyl sulfones as a novel class of neuroprotective agents toward Parkinson's disease therapy” (J Med Chem, 2014).

Active and inactive are the calls of the source. The calls are words filed in the database; no cut-off is given here.

Series [1] addresses T1, Nuclear factor erythroid 2-related factor 2 (Mus musculus) (UniProt Q60795).
T1 sequence (whole entry): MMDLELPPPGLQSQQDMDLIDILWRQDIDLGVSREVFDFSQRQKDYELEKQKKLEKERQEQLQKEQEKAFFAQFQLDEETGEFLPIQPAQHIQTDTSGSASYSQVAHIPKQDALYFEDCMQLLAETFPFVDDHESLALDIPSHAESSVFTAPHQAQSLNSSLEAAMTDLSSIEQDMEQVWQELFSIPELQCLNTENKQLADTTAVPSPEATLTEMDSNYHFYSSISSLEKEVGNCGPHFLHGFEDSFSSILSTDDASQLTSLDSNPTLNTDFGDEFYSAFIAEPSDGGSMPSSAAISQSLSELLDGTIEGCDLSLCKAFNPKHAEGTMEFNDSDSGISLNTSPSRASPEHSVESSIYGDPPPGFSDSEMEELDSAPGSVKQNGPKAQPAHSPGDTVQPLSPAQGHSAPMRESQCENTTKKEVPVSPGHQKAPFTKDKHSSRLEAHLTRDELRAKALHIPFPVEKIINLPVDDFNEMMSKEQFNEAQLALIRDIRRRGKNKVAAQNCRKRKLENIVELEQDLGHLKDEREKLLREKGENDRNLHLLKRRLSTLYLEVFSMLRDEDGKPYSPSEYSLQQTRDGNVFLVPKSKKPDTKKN
Put plainly: Induction of Nrf2-dependent GCLC gene expression in mouse CATH.a cells at 10 uM after 6 hrs by RT-PCR analysis relative to control. The format is cell-based. An outline of the steps: (§1)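 CATH.a cells grown in RPMI 1640 with 8% horse serum and 4% FBS, exposed to graded concentrations for 6 h. mRNA analysed by RT-PCR with gene-specific primers, products run on 1% agarose gel, band densitometry normalized to GAPDH. At least duplicate cultures; fold induction versus untreated control ± SEM.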

Series [2] relates to Mus musculus. In words: Inhibition of motor deficits in MPTP-induced C57Bl/6 mouse parkinson's disease model assessed as time taken to climb down at 10 mg/kg/day, po for 3 days administered first dose at 24 hrs prior to first injection of 4X 20 mg/kg, ip MPTP challenge by vertical grid test (reference value: 22.4 +/-3.9 s). The format is functional.
Series [3] concerns the target T1, Nuclear factor erythroid 2-related factor 2 (Mus musculus). In words: Induction of Nrf2-dependent HO1 protein level in mouse BV-2 cells at 20 uM after 24 hrs by sandwich ELISA relative to control. Type of series: cell-based. An outline of the steps: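 Murine BV-2 microglia in DMEM/10% FBS, 2.0 × 10⁴ cells per well, treated at 20 μM for 24 h in triplicate. Lysates in NP-40 Tris buffer (pH 8.0) diluted tenfold; HO-1 measured by sandwich ELISA with HRP-streptavidin and Amplex Red fluorescence (ex 530/em 590 nm). Expressed as % of 0.04% DMSO vehicle control ± SEM; sulforaphane 5 μM as reference.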

The target is the same in series [4]. In words: Induction of Nrf2-dependent HO1 protein expression in mouse CATH.a cells at 1 to 10 uM after 24 hrs by western blot analysis relative to control. Type of series: cell-based. An outline of the steps:
(§2)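 Cells (CATH.a) exposed to graded concentrations for 24 h, lysed in RIPA buffer with protease inhibitors. Equal protein separated on 10% SDS gel, blotted; primary antibodies overnight at 4 °C, HRP secondary, chemiluminescence. Densitometry normalized to β-actin. At least duplicate cultures, fold of untreated control ± SEM.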

Series [5] in a line: Cytotoxicity against mouse CATH.a cells assessed as cell viability at 0.1 to 2 uM after 72 hrs by LDH activity assay. Type of series: cell-based. An outline of the steps:
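Seeded at 2.4 × 10⁴ CATH.a cells/well and exposed to the agent alone for 72 h. LDH in culture medium measured with 0.26 mM NADH, 2.87 mM pyruvate in 100 mM potassium phosphate pH 7.4; absorbance at 340 nm followed 5 min at 2 s intervals, room temperature. Duplicate cultures minimum; % untreated control ± SEM.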

The target in series [6] is T1, Nuclear factor erythroid 2-related factor 2 (Mus musculus). In words: Induction of Nrf2-dependent GCLC protein expression in mouse CATH.a cells after 24 hrs by western blot analysis. The format is cell-based. An outline of the steps:
as §2

The target is the same in series [7]. Put plainly: Induction of Nrf2-dependent HO1 gene expression in mouse CATH.a cells at 1 to 10 uM after 6 hrs by RT-PCR analysis relative to control. Type of series: cell-based. Put shortly:
as §1

Series [8] has the same target. Put plainly: Induction of Nrf2-dependent HO1 protein expression in mouse CATH.a cells at 0.1 uM after 24 hrs by western blot analysis. The format is cell-based. Put shortly: as §2
Background: A western blot detects proteins with antibodies after separation by electrophoresis.

Series [9] shares this target. In words: Induction of Nrf2-dependent GCLC gene expression in mouse CATH.a cells at 0.1 uM after 6 hrs by RT-PCR analysis. The format is cell-based. An outline of the steps: as §1
Series [10] has the same target. In words: Induction of Nrf2-dependent GCLM gene expression in mouse CATH.a cells at 10 uM after 6 hrs by RT-PCR analysis relative to control. Type of series: cell-based. Put shortly:
as §1

Series [11] has the same target. Put plainly: Induction of Nrf2 nuclear translocation in mouse CATH.a cells at 1 uM after 3 hrs by western blot analysis. The format is cell-based. Put shortly: (§3)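 Mouse DAergic CATH.a cells treated at various concentrations for 3 h. Nuclei isolated by hypotonic HEPES buffer/NP-40 lysis, then nuclear proteins extracted in 400 mM NaCl HEPES buffer. Nrf2 Western blot with lamin B as nuclear marker, chemiluminescent detection, densitometry. At least duplicate cultures, expressed as fold induction over untreated control ± SEM.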

Series [12] shares this target. In words: Induction of Nrf2 nuclear translocation in mouse CATH.a cells at 10 uM after 3 hrs by western blot analysis relative to control. Type of series: cell-based. Put shortly:
as §3

The target is the same in series [13]. Put plainly: Induction of Nrf2-dependent GCLM gene expression in mouse CATH.a cells at 0.1 uM after 6 hrs by RT-PCR analysis. Type of series: cell-based. An outline of the steps: as §1
For series [14], the species on record is Mus musculus. Put plainly: Neuroprotection against BH4-induced mouse CATH.a cell death assessed as cell viability at 0.1 uM treated for 20 hrs prior to BH4 challenge for 24 hrs by ATP assay. Type of series: functional. An outline of the steps:
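CATH.a cells (2.4 × 10⁴/well) pretreated with graded concentrations for 20 h, then challenged with 200 μM BH4 for a further 24 h. Viability as cellular ATP by CellTiter-Glo luminescence. At least duplicate cultures, percent of untreated control ± SEM, compared with BH4-treated cells.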

The target in series [15] is T1, Nuclear factor erythroid 2-related factor 2 (Mus musculus). In words: Induction of Nrf2-dependent GCLC gene expression in mouse CATH.a cells at 2 uM after 6 hrs by RT-PCR analysis relative to control. The format is cell-based. An outline of the steps:
as §1

Series [16] relates to Mus musculus. In words: Neuroprotective activity against MPTP-induced neurodegeneration in C57Bl/6 mouse parkinson's disease model assessed as increase in DAergic fibers in striatum at 10 mg/kg/day, po for 3 days administered first dose at 24 hrs prior to first injection of 4X 20 mg/kg, ip MPTP challenge measured 7 days after first MPTP injection by immunohistochemistry. Type of series: functional, organism-based. Put shortly:
(§4)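 Male C57Bl/6 mice (23−25 g, n = 10/group) dosed orally at 10 mg/kg/day for 3 days, vehicle N-methyl-2-pyrrolidone and 20% Tween 80 in saline. MPTP 4 × 20 mg/kg ip 2 h apart, starting 24 h after first oral dose. Perfusion-fixed 7 days after first MPTP; TH immunostaining, nigral cells counted and striatal fibers densitometered on five sections each, 80 μm apart. Expressed as % vehicle control ± SEM.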

In series [17] the target is T1, Nuclear factor erythroid 2-related factor 2 (Mus musculus). In words: Induction of Nrf2 nuclear translocation in mouse CATH.a cells after 3 hrs by western blot analysis. Type of series: cell-based. Put shortly:
as §3

The subject of series [18] is Mus musculus. In words: Effect on DAergic neurons in C57Bl/6 mouse SN at 10 mg/kg/day, po for 3 days by immunohistochemistry. The format is ADME, organism-based. On the set-up: route oral. Particulars: in vivo, 72 h. An outline of the steps:
as §4

For `COc1ccccc1S(=O)(=O)/C=C/c1ccccc1Cl`, the fold change (FC) was determined as 2.64 in series [1]; 3.8 in series [3]; 3 in series [4]; 3 in [7]; 2.56 in [10]; 3.5 in series [12]. In [15], this molecule displayed a fold change (FC) of 1.41. Further, the Time in series [2] is recorded as 6.3 s. The Activity entry was “Non-toxic” in [5], “Dose-dependent effect” in series [6], “Dose-dependent effect” in [17] and “Non-toxic” in series [18]. For the same molecule, the outcome in [8], in [9] and in series [13] was inactive. Moreover, the result in series [11], in series [14] and in series [16] was Active.
